Only some compounds are listed: those with a hit (about 2.8% of all), similar ones and a draw of the others.
Yeast life ext – extends the lifespan of yeast; inhibition of the nicotinamide effect, % at 10 µM; actives 0.68% (n = 130,000); AID 775; S. cerevisiae growth with nicotinamide, OD615; deaD strain in restrictive glucose medium;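 active means inhibition above a set limit, placed 3 SD over the median of all compounds, cut at about 26% in these data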;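 further: 0% = nicotinamide-treated wells and 100% = cells grown without nicotinamide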
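Test system – modified budding yeast, DeaD strain · Compound – single dose 10 µM compound, 0.25% DMSO · Times – culture preincubation 4 h, compound exposure 48 h, both 30 °C · Detection – optical density (absorbance) at 615 nm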
TNAP inh noacc – inhibitors of human TNAP without phosphate acceptor | P05186 | purified TNAP, CDP-star luminescence, 30 min | inhibition, % at 20 µM | actives 0.26% (n = 200,000);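 active means tissue-nonspecific alkaline phosphatase inhibition above about 50% at 20 µM in the single-dose screen, limit read from the data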;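 further: 0% = DMSO negative control and 100% = EDTA positive control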
Target sequence (P05186 whole entry, looked up): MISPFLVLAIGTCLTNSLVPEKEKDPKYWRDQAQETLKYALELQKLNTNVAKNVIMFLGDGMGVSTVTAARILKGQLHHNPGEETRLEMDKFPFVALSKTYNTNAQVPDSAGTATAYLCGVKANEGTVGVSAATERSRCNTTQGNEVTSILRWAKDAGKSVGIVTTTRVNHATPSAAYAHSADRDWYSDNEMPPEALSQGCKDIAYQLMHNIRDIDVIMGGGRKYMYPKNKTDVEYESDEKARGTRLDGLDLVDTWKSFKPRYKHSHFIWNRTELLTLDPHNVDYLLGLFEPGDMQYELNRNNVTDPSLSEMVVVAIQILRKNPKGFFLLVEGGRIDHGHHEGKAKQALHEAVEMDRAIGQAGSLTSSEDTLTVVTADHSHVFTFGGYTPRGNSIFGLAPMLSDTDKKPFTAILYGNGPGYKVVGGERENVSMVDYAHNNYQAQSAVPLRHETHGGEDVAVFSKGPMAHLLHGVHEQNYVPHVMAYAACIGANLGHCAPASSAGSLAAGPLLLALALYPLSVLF
TNAP act hi DEA – activators of human TNAP at high phosphate acceptor concentration; P05186; purified TNAP, CDP-star luminescence, 1 M DEA, 30 min; hits give high values; 0 = EDTA background, 1 = DMSO-only activity; activation factor at 20 µM; 200,000 tested, under 10 active; AID 1136;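 active means activation factor at least 2 at 20 µM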
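Control set: EDTA negative control, DMSO positive control / Assay system: human TNAP / Quantity: TNAP 1/800 final / Evaluation: TNAP activation factor scaled between EDTA and DMSO control wells / Measured by: luminescent substrate turnover signal / Compound dosing: one dose, 20 µM / Times: 30 min enzyme reaction at room temperature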
BB579 growth dn – reduces growth of yeast BB579 in restrictive medium. S. cerevisiae BB579 growth, OD615, 48 h. inhibition, % at 10 µM. actives 0.51% (n = 140,000). AID 804;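 active means inhibition above a set limit, 3 SD over the mean compound inhibition, cut at about 44% in these data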
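System: Saccharomyces cerevisiae DeaD strain BB579, replicative lifespan model yeast | Buffer or medium: Restrictive glucose-based CSMM-D medium | Times: 4 h preincubation and 48 h exposure at 30 °C | Detection: OD615 turbidity measurement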
TNAP inh hi DEA – blocks human TNAP under high phosphate acceptor concentration | P05186 | purified TNAP, CDP-star luminescence, 1 M DEA | inhibition, % at 20 µM | actives 0.03% (n = 200,000) | AID 1135;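 active means over 50% inhibition of tissue-nonspecific alkaline phosphatase at 20 µM in the single-dose screen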;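 further: plate controls were DMSO wells for no effect and EDTA-quenched wells as full inhibition for full effect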
RAM inhibit – yeast RAM network inhibition | actives 1.8% (n = 190,000) | AID 868 | inhibition, % at 50 µM | S. cerevisiae dse1pr::URA3 reporter, 5-FOA growth OD615, 2 d; analog-sensitive cbk1-as2 kinase mutant strain;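 active means inhibition above a set limit, 3 SD over mean compound inhibition, cut at about 8.4% in these data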;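 further: 0% = DMSO-only wells with no growth and 100% = 10 µM 1-NA-PP1 full growth; inhibition rescues growth on 5-FOA so higher OD means more RAM inhibition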
* = called active by the depositor; nt = no result shown.

SMILES	Yeast life ext	TNAP inh noacc	TNAP act hi DEA	BB579 growth dn	TNAP inh hi DEA	RAM inhibit
C=C(C)COc1ccc(-c2nc(N)ncc2Oc2ccccc2OC)c(O)c1	-1.0	-7.6	1	-23.0	-3.8	3.0
COc1ccc(S(=O)(=O)Nc2cc(Sc3ncn[nH]3)c(O)c3ccccc23)cc1	-15.3	29.0	1	-22.6	4.2	2.2
CCN(CC)S(=O)(=O)c1ccc(N2CCCC2)c(NS(=O)(=O)c2ccc(F)cc2)c1	8.6	-6.0	1	-6.6	2.5	9.8*
COc1ccc(-c2cc(C(F)(F)F)nc(SCCC(=O)Nc3cc(C)on3)n2)cc1	-2.1	-3.9	1	-23.9	1.0	2.7
C#CC(C)(CC)NC(=O)c1cc2nc(C3CC3)cc(C(F)(F)F)n2n1 (stereo unspecified)	nt	3.6	1	nt	-3.1	-0.1
CCOC(=O)C1C(=O)CC(C)(O)C(C(=O)OCC)C1/C=C/c1ccccc1 (stereo unspecified)	-16.9	-6.0	1	-31.6	-2.7	3.5
O=C(CSc1cccc[n+]1[O-])c1cc(Cl)ccc1Cl	nt	-5.8	1	nt	-4.8	-0.9
Cc1cc(C)cc(OCc2nnc(SCC(=O)c3ccccc3)o2)c1	-11.6	-13.8	1	-57.6	2.3	8.2
O=C(O)CSc1cccc[n+]1[O-]	-3.3	-10.9	1	89.8*	-0.8	-0.5
COc1ccc(-c2cc(N)n(S(=O)(=O)c3c(F)c(F)c(F)c(F)c3F)n2)cc1OC	76.9*	-11.2	1	-107.0	-4.7	1.9
O=S(=O)(NCC(Nc1ccccc1)c1ccccc1)c1ccc(Cl)cc1 (stereo unspecified)	0.4	-13.6	1	-13.4	-1.5	9.2*
COC(=O)CSc1nc(C)cc(C(F)(F)F)c1C#N	-21.0	10.8	1	13.7	-4.6	0.7
CCC(C)NC(=O)CS(=O)Cc1nc(-c2ccccc2C)oc1C (stereo unspecified)	-0.5	-16.6	1.1	47.1*	-6.9	1.4
Cc1ccc(-c2nc(SCC(=O)Nc3cc(S(=O)(=O)N4CCCCC4)ccc3Cl)n[nH]2)cc1	4.8	-1.0	1	-32.4	-2.4	9.5*
COc1ccc(-c2cc(C(F)(F)F)nc(SCC(=O)Nc3cc(C)on3)n2)cc1OC	-18.8	-10.0	1	-51.7	-1.3	8.7*
CCCC(=O)Nc1ccccc1Sc1ncnc2scc(-c3ccccc3)c12	43.9*	-7.3	1	-28.2	-4.2	1.3
CCC(=O)N(Cc1ccco1)c1nc(-c2ccc(OC)cc2)cs1	nt	-4.4	1	-48.2	-2.4	10.0*
C=C(C)COc1ccc(-c2[nH]ncc2-c2ccc(Br)cc2)c(O)c1	-7.2	4.7	1	68.6*	2.8	6.6
COc1ccc(C(C)(C)C)cc1S(=O)(=O)N1CCN(C)CC1	-9.1	-9.4	1	-2.3	0.7	0.2
Cc1ccc(-c2nc3ccccc3nc2Cl)cc1	nt	-5.8	1	nt	-3.2	8.4*
O=c1nc2c(O)cccn2c2c1c(=O)[nH]c1ccccc12	7.1	-8.2	0.9	-28.6	10.5	3.5
C=CCNC(=O)C(C#N)c1nc2ccccc2nc1N1CCCCCC1 (stereo unspecified)	-27.7	1.9	1	-18.0	-0.8	9.0*
COc1ccccc1NC(=S)N(Cc1ccco1)Cc1cc2cc(C)c(C)cc2[nH]c1=O	6.0	-17.2	1	-36.0	1.1	9.5*
COc1ccc(S(=O)(=O)Nc2ccc(O)c(Sc3ncn[nH]3)c2)cc1	nt	79.3*	0.9	5.5	5.3	1.5
CCOc1ccccc1N=CC1=C(O)CC(c2ccccc2)CC1=O (stereo unspecified)	nt	-12.3	1.1	nt	-6.2	10.7*
SMILES	Yeast life ext	TNAP inh noacc	TNAP act hi DEA	BB579 growth dn	TNAP inh hi DEA	RAM inhibit
O=C(CSc1cccc2cccnc12)OCC(=O)c1ccc(Br)cc1	-1.1	-14.5	1	-28.4	0.1	9.6*
COc1ccc(C(=O)/C=C/c2cccs2)c(OC(=O)c2cccc([N+](=O)[O-])c2)c1	-10.3	-3.4	1	-70.6	1.1	9.3*
O=C(NCCN1C(=O)S/C(=C\c2cccnc2)C1=O)C1=NN(c2ccccc2)C(=O)CC1	nt	-11.8	1	nt	-3.2	-0.1
Cn1nccc1C(=O)OCC(=O)Nc1nc(-c2ccccc2)cs1	-9.1	4.1	1	-51.6	-3.4	9.4*
COc1ccc(OC)c(NC(=O)C(=S)NC2CCCCC2)c1	nt	-15.5	1	nt	-4.0	8.7*
C=CCNC(=O)/C(C#N)=C/c1ccccc1OCc1ccc(C(=O)OC)cc1	34.9*	-7.1	1	-52.5	-0.6	7.0
Cc1sc2ncnc(N/N=C/c3ccc(O)cc3)c2c1C	-2.4	-34.6	1	-20.6	-1.0	-0.8
O=C(CSc1ncn[nH]1)NCCC(c1ccccc1)c1ccccc1	-22.8	54.8*	0.5	6.8	50.9*	0.7
COC1=C(c2ccccc2)C(=O)c2ccccc2C1=O	12.5	1.0	0.9	68.4*	9.2	-0.6
Cc1ccc(C(=O)NC(=S)Nc2ccc(Oc3ccc(Cl)cc3)cc2)cc1	1.2	-0.6	1	-10.4	2.0	6.4
CC(NS(=O)(=O)c1ccccc1)C(c1cccs1)N1CCN(C)CC1 (stereo unspecified)	nt	19.5	1	-6.5	2.6	-0.6
O=C(c1ccc(Cl)c(S(=O)(=O)N2CCCC2)c1)N1CCN(c2ncccn2)CC1	nt	-6.1	1	nt	3.5	0.4
Cc1cc(C)nc(NS(=O)(=O)c2ccc(NC(=O)c3cc(-c4ccccc4)nc4ccccc34)cc2)n1	1.6	0.5	1	0.9	1.5	7.3
COc1ccc(N=CC2=C(O)CC(c3ccccc3)CC2=O)c(OC)c1 (stereo unspecified)	1.4	0.2	1	-38.0	-2.6	3.7
COc1cc2cc(CN(Cc3cccs3)C(=S)Nc3ccc(C)cc3)c(=O)[nH]c2cc1OC	6.0	-8.0	1	-12.7	0.0	7.1
COc1ccc(-n2c(Cc3cccn3C)nnc2SCC(=O)Nc2ccccc2)cc1	-7.1	-10.1	1	3.1	1.7	9.8*
O=C(COC(=O)c1n[nH]c2ccccc12)NC(=O)NC1CCCC1	-11.4	25.1	1	-32.4	2.3	1.6
CCc1ccc(NC(=S)N2CCNC(=O)C2CC(=O)OC)cc1 (stereo unspecified)	nt	-8.4	1.1	nt	-5.2	1.0
O=C(CSc1nnc(-c2ccccc2)o1)c1ccc2c(c1)OCCO2	-7.3	5.1	1.1	-37.8	-5.6	8.4*
CCOC(=O)c1sc(NC(=O)c2cc3n(n2)C(C(F)(F)F)CC(c2ccccc2)N3)c(C(=O)OCC)c1C (stereo unspecified)	-2.6	-11.1	1	-95.4	-3.2	3.5
COc1cc(/C=N/NC(=O)c2cccc(S(=O)(=O)N3CCCCC3)c2)cc(Br)c1O	nt	-3.2	1	nt	-1.7	0.8
COc1ccc(-c2c(-c3ccc(O)cc3O)n[nH]c2C)cc1OC	-4.5	-48.2	1	-26.0	-3.1	-0.3
COc1ccc(-c2cc(=O)oc3cc(OC(=O)C4CCCCC4)ccc23)cc1	4.5	-11.6	1	-13.3	1.6	11.1*
COC(=O)Nc1nn(-c2ccc(OC)cc2)c(=O)c(C#N)c1C	nt	-12.4	1	nt	-3.2	1.1

Screening data (PubChem)
